What was measured:
[1] = test system: Mus musculus; assay: Percentage inhibition of the mouse arachidonic acid induced ear edema assay (AA) at a dose of 100 ug/ear; type: functional
In short: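 Groups of 10 male CF1 mice (18–20 g). Compound in acetone is applied topically to both ears just before 1 mg arachidonic acid in acetone is applied to one ear; the other ear serves as control. Mice are killed 60 min later and 6-mm ear punches weighed; swelling is the weight difference. %Inhibition = [(C−T)/C]×100, with Student's t test.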

[2] = biological target: T1, Polyunsaturated fatty acid 5-lipoxygenase (Rattus norvegicus, UniProt P12527); assay: Ability to inhibit 5-lipoxygenase by using a crude preparation of the cytosolic enzyme from the rat basophilic leukemia (RBL-1) cell line; type: cell-based
T1 sequence (P12527 whole entry): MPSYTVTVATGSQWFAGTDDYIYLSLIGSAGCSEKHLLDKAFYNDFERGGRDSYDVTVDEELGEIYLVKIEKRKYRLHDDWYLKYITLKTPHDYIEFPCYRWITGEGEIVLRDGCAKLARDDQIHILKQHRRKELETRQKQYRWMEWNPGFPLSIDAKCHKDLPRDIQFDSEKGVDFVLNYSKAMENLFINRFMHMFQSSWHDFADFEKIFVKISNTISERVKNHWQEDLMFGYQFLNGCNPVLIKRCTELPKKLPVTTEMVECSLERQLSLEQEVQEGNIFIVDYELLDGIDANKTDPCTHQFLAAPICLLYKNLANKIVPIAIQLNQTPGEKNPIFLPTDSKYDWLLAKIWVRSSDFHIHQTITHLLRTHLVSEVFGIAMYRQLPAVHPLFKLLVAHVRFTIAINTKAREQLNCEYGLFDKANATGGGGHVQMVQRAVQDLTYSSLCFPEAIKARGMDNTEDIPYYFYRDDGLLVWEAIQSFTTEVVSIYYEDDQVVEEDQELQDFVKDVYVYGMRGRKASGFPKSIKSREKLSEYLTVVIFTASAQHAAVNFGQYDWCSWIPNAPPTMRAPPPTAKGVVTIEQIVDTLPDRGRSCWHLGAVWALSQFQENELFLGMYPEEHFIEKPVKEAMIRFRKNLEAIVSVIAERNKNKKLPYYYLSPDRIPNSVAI
In short: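 Crude cytosolic enzyme (supernatant) from RBL-1 cells, amount giving net 3300–3800 dpm 5-HETE (9–20 μg cell protein/assay). Enzyme is preincubated 5 min at 37 °C, pH 7.0, with compound (in 5% DMSO/Tris pH 8.5) in phosphate buffer with EDTA, gelatin, glutathione, CaCl2 and 0.012 mM indomethacin. Reaction is started with 0.042 mM final [14C]arachidonic acid and stopped by freezing after 2 min.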

[3] = biological target: T2, Cyclooxygenase (Bos taurus, UniProt O62664+O62698); assay: In vitro inhibition of Prostaglandin G/H synthase in BSV cell line.; type: cell-based
T2 sequence (O62664 whole entry): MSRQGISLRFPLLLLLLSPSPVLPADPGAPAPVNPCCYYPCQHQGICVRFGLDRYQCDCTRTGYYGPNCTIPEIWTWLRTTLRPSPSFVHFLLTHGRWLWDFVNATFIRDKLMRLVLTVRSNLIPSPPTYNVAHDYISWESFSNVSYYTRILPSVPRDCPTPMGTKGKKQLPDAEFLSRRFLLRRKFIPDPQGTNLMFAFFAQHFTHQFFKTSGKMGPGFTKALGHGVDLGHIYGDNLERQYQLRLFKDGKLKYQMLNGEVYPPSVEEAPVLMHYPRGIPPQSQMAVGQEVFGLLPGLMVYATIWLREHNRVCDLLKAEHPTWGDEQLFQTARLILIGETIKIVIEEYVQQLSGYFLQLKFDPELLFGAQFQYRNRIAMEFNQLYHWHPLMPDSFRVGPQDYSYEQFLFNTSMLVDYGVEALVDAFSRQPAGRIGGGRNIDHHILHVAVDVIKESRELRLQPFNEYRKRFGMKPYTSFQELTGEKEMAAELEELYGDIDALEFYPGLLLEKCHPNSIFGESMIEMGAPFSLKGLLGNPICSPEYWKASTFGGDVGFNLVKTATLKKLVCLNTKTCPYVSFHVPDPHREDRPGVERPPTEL
T2 sequence (O62698 whole entry): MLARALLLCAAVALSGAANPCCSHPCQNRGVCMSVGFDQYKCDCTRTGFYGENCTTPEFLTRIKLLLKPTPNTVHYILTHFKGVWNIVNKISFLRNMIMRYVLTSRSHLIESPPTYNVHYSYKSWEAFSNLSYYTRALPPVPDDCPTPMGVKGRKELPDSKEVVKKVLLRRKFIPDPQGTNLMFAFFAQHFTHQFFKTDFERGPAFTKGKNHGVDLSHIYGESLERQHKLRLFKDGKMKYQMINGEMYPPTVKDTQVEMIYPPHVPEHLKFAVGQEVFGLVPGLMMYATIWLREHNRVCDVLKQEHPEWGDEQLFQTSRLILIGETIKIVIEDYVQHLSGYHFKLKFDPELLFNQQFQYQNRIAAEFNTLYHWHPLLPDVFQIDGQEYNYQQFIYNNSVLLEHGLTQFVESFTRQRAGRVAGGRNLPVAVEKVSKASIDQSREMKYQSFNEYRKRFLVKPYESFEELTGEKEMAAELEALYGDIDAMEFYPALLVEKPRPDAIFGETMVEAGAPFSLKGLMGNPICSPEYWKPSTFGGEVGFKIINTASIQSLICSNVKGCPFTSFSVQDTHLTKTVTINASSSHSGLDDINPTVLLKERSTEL

Row | Structure (SMILES) | IC50 [2] [nM] | IC50 [3] [nM] | Inhibition [1] [%]
1 | Oc1c(Cc2ccccn2)ccc2ccccc12 | 390 | – | 56
2 | O=C(c1ccccc1)c1cc(Cc2ccccc2)c(O)c2ccccc12 | 54 | – | 41
3 | Oc1c(Cc2ccco2)ccc2ccccc12 | 37 | – | 84
4 | CCOc1ccccc1Cc1ccc2ccccc2c1O | 570 | – | 51
5 | CC(=O)c1cc(Cc2ccccc2)c(O)c2ccccc12 | 510 | – | 16
6 | Oc1c(Cc2ccccc2)cccc1Cc1ccccc1 | 8800 | 52000 | 21
7 | Oc1c(Cc2ccccc2)cc(-c2ccccc2)c2ccccc12 | 56 | – | 26
8 | OC(c1ccccc1)c1ccc2ccccc2c1 (centres undefined) | 40000 | – | 16
9 | O=C(O)c1cc(Cc2ccccc2)c(O)c2ccccc12 | 5800 | – | 3
10 | O=C(O)CCCCc1ccc2ccccc2c1O | 4200 | 720000 | 9
11 | CC(Cc1ccc(O)c(O)c1)C(C)Cc1ccc(O)c(O)c1 (centres undefined) [NORDIHYDROGUAIARETIC ACID] | – | 14000 | 25
12 | Oc1c(Cc2cccs2)ccc2ccccc12 | 60 | – | 84
13 | Cc1ccc2ccccc2c1O | 130 | 3000 | 73
14 | Oc1c(Cc2ccccc2)cc(Br)c2ccccc12 | 77 | – | 33
15 | O=[N+]([O-])c1ccc(Cc2ccc3ccccc3c2O)cc1 | 48 | – | 58
16 | CCOC(=O)/C=C/c1ccc2ccccc2c1O | 45 | 11000 | 0

Row | Structure (SMILES) | IC50 [2] [nM] | IC50 [3] [nM] | Inhibition [1] [%]
17 | Cn1cccc1Cc1ccc2ccccc2c1O | 140 | – | 72
18 | Cn1ccnc1Cc1ccc2ccccc2c1O | 3500 | – | 9
19 | NS(=O)(=O)c1cc(Cc2ccccc2)c(O)c2ccccc12 | 9400 | – | 3
20 | Oc1c(Cc2cccc(Oc3ccccc3)c2)ccc2ccccc12 | 83 | – | 60
21 | CS(=O)(=O)c1cc(Cc2ccccc2)c(O)c2ccccc12 | 40000 | – | 15
22 | Oc1ccc(Cc2ccccc2)c2ccccc12 | 820 | 5900 | 42
23 | CCOC(=O)CCc1ccc2ccccc2c1O | 58 | 13000 | 69
24 | CC(C)(C)c1ccc2ccccc2c1O | 180 | 37000 | 67
25 | CC(c1ccccc1)c1ccc2ccccc2c1O (centres undefined) | 70 | 8700 | 45
26 | Oc1c(Cc2ccc3c(c2)OCO3)ccc2ccccc12 | 40 | – | 78
27 | Oc1c(/C=C\c2ccccc2)ccc2ccccc12 | 160 | 13000 | 65
28 | O=[N+]([O-])c1cc(Cc2ccccc2)c(O)c2ccccc12 | 48000 | – | 28
29 | Oc1cccc2ccccc12 [1-NAPHTHOL] | 3600 | 2000 | 59
30 | Oc1cc2ccccc2cc1Cc1ccccc1 | 7200 | 35000 | 33
31 | Oc1cc(Cc2ccccc2)cc2ccccc12 | 690 | 2700 | 28
32 | CCOC(=O)c1cc(Cc2ccccc2)c(O)c2ccccc12 | 160 | – | 16

Second part, led by results:

Row | IC50 [2] [nM] | IC50 [3] [nM] | Structure (SMILES) | Inhibition [1] [%]
33 | 120 | – | Cc1ccccc1Cc1ccc2ccccc2c1O | 66
34 | 24 | – | Cc1ccc(Cc2ccc3ccccc3c2O)cc1 | 79
35 | 62 | – | Cc1cc(C)c2ccc(Cc3ccccc3)c(O)c2c1 | 44
36 | 31 | – | COc1cc(Cc2ccccc2)c(O)c2ccccc12 | 69
37 | 20 | – | Cc1cc(Cc2ccccc2)c(O)c2ccccc12 | 62
38 | 1700 | – | COc1cc2ccc(Cc3ccccc3)c(O)c2cc1OC | 33
39 | 88 | – | Oc1c(Cc2cccc(Br)c2)ccc2ccccc12 | 55
40 | 140 | – | Oc1c(CCc2ccccc2)ccc2ccccc12 | 69
41 | 180 | – | Oc1c(Cc2ccc(Cl)c(Cl)c2)ccc2ccccc12 | 58
42 | 270 | – | Oc1c(Cc2cccc(C(F)(F)F)c2)ccc2ccccc12 | 67
43 | 140 | – | Oc1c(Cc2ccncc2)ccc2ccccc12 | 62
44 | 62 | – | CCOc1ccc(Cc2ccc3ccccc3c2O)cc1 | 68
45 | 48 | – | CSc1ccc(Cc2ccc3ccccc3c2O)cc1 | 76
46 | 240 | – | CS(=O)(=O)c1ccc(Cc2ccc3ccccc3c2O)cc1 | 0
47 | 68 | – | Oc1c(Cc2ccc(Br)cc2)ccc2ccccc12 | 50
48 | 100 | – | COc1cccc2c(O)c(Cc3ccccc3)ccc12 | 69

Row | IC50 [2] [nM] | IC50 [3] [nM] | Structure (SMILES) | Inhibition [1] [%]
49 | 230 | – | Oc1c(Cc2cccnc2)ccc2ccccc12 | 46
50 | 1900 | – | COc1ccc2c(O)c(Cc3ccccc3)ccc2c1 | 76
51 | 140 | – | CN(C)c1ccc(Cc2ccc3ccccc3c2O)cc1 | 67
52 | 52 | – | Oc1c(Cc2cccc(Cl)c2)ccc2ccccc12 | 67
53 | 39 | – | Oc1c(Cc2ccc(Cl)cc2)ccc2ccccc12 | 66
54 | 110 | – | COc1cccc(Cc2ccc3ccccc3c2O)c1 | 72
55 | 3500 | – | COc1ccc2ccc(Cc3ccccc3)c(O)c2c1 | 52
56 | 72 | – | Oc1c(Cc2ccc(OCc3ccccc3)cc2)ccc2ccccc12 | 12
57 | 130 | – | Oc1c(Cc2ccc(F)cc2)ccc2ccccc12 | 76
58 | 75 | – | COc1ccc(Cc2ccc3ccccc3c2O)cc1 | 85
59 | 120 | – | Cc1ccc(C)c2c(O)c(Cc3ccccc3)ccc12 | 52
60 | 58 | – | Oc1c(Cc2ccc3ccccc3c2)ccc2ccccc12 | 52
61 | 9100 | 18000 | Cl.Nc1c(Cc2ccccc2)ccc2ccccc12 | 35
62 | 51 | – | COc1ccc(Cc2ccc3ccccc3c2O)cc1OC | 60
63 | – | 240000 | CC(=O)Oc1c(Cc2ccccc2)ccc2ccccc12 | 63

Source: ChEMBL document CHEMBL1124955, “2-substituted-1-naphthols as potent 5-lipoxygenase inhibitors with topical antiinflammatory activity” (J Med Chem, 1990)
